Data: ChEMBL document CHEMBL1208782, “Synthesis and pharmacological validation of a novel series of non-steroidal FXR agonists” (Bioorg Med Chem Lett, 2010)
The source made the active and inactive calls. The calls are words filed in the database; no cut-off is given here.

How the values were obtained:
Mus musculus [1] = experiment: Reduction in total plasma triglyceride level in db/db mouse at 1-25 mg/kg bid after 12 days; format: functional, organism-based
Summary of the method: (§1)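 C57BL/KSK-mLep^db/mLep^db mice were dosed orally at 1, 5 and 25 mg/kg b.i.d. for 12 days. Total plasma triglycerides and total plasma cholesterol were measured, with cholesterol reported as mg/dl. Significance was given at p<0.05, <0.01 and <0.001 levels.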

[2] = Plasma concentration in db/db mouse at 1 mg/kg, iv after 90 mins; format: ADME, organism-based; set-up: dose 1 mg/kg, route intravenous; conditions: read-out: Drug uptake
Summary of the method: (§2)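 Single dose to mice, 5 mg/kg po or 1 mg/kg iv. Plasma was sampled at 5, 10, 30, 90 and 240 min. Only parent compound was measured, in ng/mL.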

[3] = Plasma concentration in db/db mouse at 5 mg/kg, po after 240 mins; format: ADME, organism-based; set-up: dose 5 mg/kg, route oral; conditions: read-out: Drug uptake; summary of the method: as §2
[4] = Drug level in db/db mouse bile measured metabolites as taurine amide at 5 mg/kg, po after 240 mins; format: ADME, organism-based; set-up: dose 5 mg/kg, route oral; conditions: in vivo, 4 h
Summary of the method: (§3)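 Mice got a single dose, 5 mg/kg po or 1 mg/kg iv. Liver and bile were sampled 240 min after dosing. Parent carboxylic acid, its acyl-glucuronide and its taurine amide were quantified separately, in ng/mL. Glucuronide identity was confirmed by glucuronidase digestion of bile or bile extracts, which regenerated the parent.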

[5] = Drug level in db/db mouse bile measured metabolites as taurine amide at 1 mg/kg, iv after 240 mins; format: ADME, organism-based; set-up: dose 1 mg/kg, route intravenous; conditions: in vivo, 4 h; summary of the method: as §3
[6] = Plasma concentration in db/db mouse at 1 mg/kg, iv after 10 mins; format: ADME, organism-based; set-up: dose 1 mg/kg, route intravenous; conditions: read-out: Drug uptake; summary of the method: as §2
Liver [7] = experiment: Drug level in db/db mouse liver measured metabolites as taurine amide at 5 mg/kg, po after 240 mins; format: ADME, organism-based; set-up: dose 5 mg/kg, route oral; conditions: in vivo, 4 h; summary of the method: as §3
[8] = Plasma concentration in db/db mouse at 1 mg/kg, iv after 5 mins; format: ADME, organism-based; set-up: dose 1 mg/kg, route intravenous; conditions: read-out: Drug uptake; summary of the method: as §2
[9] = target: Peroxisome proliferator-activated receptor gamma (Homo sapiens, UniProt P37231); experiment: Agonist activity at PPARgamma-LBD expressed in HEK293 cells assessed as Gal4-DBD interaction by cellular mammalian one hybrid assay; format: functional, cell-based
Peroxisome proliferator-activated receptor gamma, sequence (P37231 whole entry, the tested form may be a part): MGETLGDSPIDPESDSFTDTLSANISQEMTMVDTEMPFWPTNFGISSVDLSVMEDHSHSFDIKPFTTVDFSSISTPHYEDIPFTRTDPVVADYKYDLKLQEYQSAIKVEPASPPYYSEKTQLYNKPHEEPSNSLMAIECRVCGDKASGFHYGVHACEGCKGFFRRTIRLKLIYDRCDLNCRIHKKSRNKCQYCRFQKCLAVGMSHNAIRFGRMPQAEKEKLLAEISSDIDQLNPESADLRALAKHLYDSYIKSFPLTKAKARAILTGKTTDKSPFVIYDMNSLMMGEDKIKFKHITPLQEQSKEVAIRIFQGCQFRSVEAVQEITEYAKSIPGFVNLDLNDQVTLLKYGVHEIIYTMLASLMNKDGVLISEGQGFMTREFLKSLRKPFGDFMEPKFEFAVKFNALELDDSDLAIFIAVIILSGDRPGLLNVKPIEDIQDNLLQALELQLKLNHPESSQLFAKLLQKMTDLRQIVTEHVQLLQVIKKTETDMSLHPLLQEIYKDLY

Liver [10] = experiment: Drug level in db/db mouse liver measured metabolites as carboxylic acid at 5 mg/kg, po after 240 mins; format: ADME, organism-based; set-up: dose 5 mg/kg, route oral; conditions: in vivo, 4 h; summary of the method: as §3
[11] = Clearance in db/db mouse at 5 mg/kg, po; format: ADME, organism-based; set-up: dose 5 mg/kg, route oral; conditions: in vivo
Summary of the method: (§4)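 Mice received a single dose of 5 mg/kg po or 1 mg/kg iv. Plasma was sampled at 5, 10, 30, 90 and 240 min and the parent compound alone was measured (ng/mL). Clearance (mL/h/kg), Vd (mL/kg) and oral bioavailability were derived from these plasma profiles.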

[12] = Clearance in db/db mouse at 1 mg/kg, iv; format: ADME, organism-based; set-up: dose 1 mg/kg, route intravenous; conditions: in vivo; summary of the method: as §4
[13] = Oral bioavailability in db/db mouse at 5 mg/kg, po; format: ADME, organism-based; conditions: in vivo
Summary of the method: (§5)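 Derived from the single-dose mouse plasma time courses of parent compound, 5-240 min. Dosing was 5 mg/kg po or 1 mg/kg iv. Volume of distribution is in mL/kg, clearance in mL/h/kg, and oral bioavailability in %.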

[14] = Drug level in db/db mouse bile measured metabolites as glucuronide at 1 mg/kg, iv after 240 mins; format: ADME, organism-based; set-up: dose 1 mg/kg, route intravenous; conditions: in vivo, 4 h
Liver [15] = experiment: Drug level in db/db mouse liver measured metabolites as taurine amide at 1 mg/kg, iv after 240 mins; format: ADME, organism-based; set-up: dose 1 mg/kg, route intravenous; conditions: in vivo, 4 h; summary of the method: as §3
[16] = Drug level in db/db mouse liver at 25 mg/kg bid after 4 hrs by LC/MS-MS analysis; format: ADME, organism-based; set-up: dose 25 mg/kg; conditions: read-out: Drug uptake
Summary of the method: (§6)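 db/db mice were dosed twice daily for 12 days. Plasma and liver concentrations were determined 4 h and 24 h after the last administration.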

[17] = Drug level in db/db mouse bile measured metabolites as glucuronide at 5 mg/kg, po after 240 mins; format: ADME, organism-based; set-up: dose 5 mg/kg, route oral; conditions: in vivo, 4 h
[18] = Drug level in db/db mouse bile measured metabolites as carboxylic acid at 5 mg/kg, po after 240 mins; format: ADME, organism-based; set-up: dose 5 mg/kg, route oral; conditions: in vivo, 4 h
Mus musculus [19] = experiment: Volume of distribution in db/db mouse at 1 mg/kg, iv; format: ADME, organism-based; set-up: dose 1 mg/kg, route intravenous; conditions: in vivo; summary of the method: as §5
Mus musculus [20] = experiment: Reduction in total plasma cholesterol level in db/db mouse at 1-25 mg/kg bid after 12 days; format: functional, organism-based; summary of the method: as §1
[21] = Plasma concentration in db/db mouse at 5 mg/kg, po after 10 mins; format: ADME, organism-based; set-up: dose 5 mg/kg, route oral; conditions: read-out: Drug uptake; summary of the method: as §2
[22] = Drug level in db/db mouse bile measured metabolites as carboxylic acid at 1 mg/kg, iv after 240 mins; format: ADME, organism-based; set-up: dose 1 mg/kg, route intravenous; conditions: in vivo, 4 h
Estrogen receptor = Estrogen receptor (Homo sapiens, UniProt P03372); experiment: Agonist activity at ERalpha-LBD expressed in HEK293 cells assessed as Gal4-DBD interaction by cellular mammalian one hybrid assay; format: functional, cell-based
Estrogen receptor, sequence (P03372 whole entry, the tested form may be a part): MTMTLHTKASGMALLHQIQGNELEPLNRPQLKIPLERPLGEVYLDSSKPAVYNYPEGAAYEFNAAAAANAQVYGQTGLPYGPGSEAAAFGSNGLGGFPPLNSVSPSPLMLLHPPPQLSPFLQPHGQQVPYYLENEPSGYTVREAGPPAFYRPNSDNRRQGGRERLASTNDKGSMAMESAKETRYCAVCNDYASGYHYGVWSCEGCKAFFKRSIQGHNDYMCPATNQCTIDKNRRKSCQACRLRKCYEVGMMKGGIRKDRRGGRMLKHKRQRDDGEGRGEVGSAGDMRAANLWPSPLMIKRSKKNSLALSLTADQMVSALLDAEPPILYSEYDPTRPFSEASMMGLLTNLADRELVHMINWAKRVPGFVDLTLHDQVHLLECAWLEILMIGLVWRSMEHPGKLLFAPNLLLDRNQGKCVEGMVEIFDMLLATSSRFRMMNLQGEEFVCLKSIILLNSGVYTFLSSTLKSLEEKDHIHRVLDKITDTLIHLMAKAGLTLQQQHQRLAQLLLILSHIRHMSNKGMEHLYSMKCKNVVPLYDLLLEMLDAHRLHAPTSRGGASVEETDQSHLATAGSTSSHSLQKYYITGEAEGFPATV

[23] = Plasma concentration in db/db mouse at 25 mg/kg bid after 4 hrs by LC/MS-MS analysis; format: ADME, organism-based; set-up: dose 25 mg/kg; conditions: read-out: Drug uptake; summary of the method: as §6
Liver [24] = experiment: Drug level in db/db mouse liver measured metabolites as carboxylic acid at 1 mg/kg, iv after 240 mins; format: ADME, organism-based; set-up: dose 1 mg/kg, route intravenous; conditions: in vivo, 4 h; summary of the method: as §3
Liver [25] = experiment: Drug level in db/db mouse liver measured metabolites as glucuronide at 5 mg/kg, po after 240 mins; format: ADME, organism-based; set-up: dose 5 mg/kg, route oral; conditions: in vivo, 4 h; summary of the method: as §3
[26] = target: Peroxisome proliferator-activated receptor alpha (Homo sapiens, UniProt Q07869); experiment: Agonist activity at PPARalpha-LBD expressed in HEK293 cells assessed as Gal4-DBD interaction by cellular mammalian one hybrid assay; format: functional, cell-based
Peroxisome proliferator-activated receptor alpha, sequence (Q07869 whole entry, the tested form may be a part): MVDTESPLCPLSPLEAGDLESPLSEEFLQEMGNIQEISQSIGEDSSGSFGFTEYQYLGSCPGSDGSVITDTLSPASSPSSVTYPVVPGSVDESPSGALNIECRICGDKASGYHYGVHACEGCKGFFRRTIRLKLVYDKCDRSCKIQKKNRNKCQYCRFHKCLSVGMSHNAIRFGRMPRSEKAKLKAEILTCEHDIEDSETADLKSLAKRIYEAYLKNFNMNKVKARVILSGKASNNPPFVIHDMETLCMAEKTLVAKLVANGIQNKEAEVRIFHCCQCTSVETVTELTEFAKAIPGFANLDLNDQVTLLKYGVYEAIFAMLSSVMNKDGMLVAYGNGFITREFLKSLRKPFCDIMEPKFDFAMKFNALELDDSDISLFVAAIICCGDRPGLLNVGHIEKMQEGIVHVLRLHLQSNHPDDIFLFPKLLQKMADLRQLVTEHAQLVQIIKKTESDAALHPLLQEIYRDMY

[27] = Plasma concentration in db/db mouse at 5 mg/kg, po after 5 mins; format: ADME, organism-based; set-up: dose 5 mg/kg, route oral; conditions: read-out: Drug uptake; summary of the method: as §2
[28] = Plasma concentration in db/db mouse at 5 mg/kg, po after 30 mins; format: ADME, organism-based; set-up: dose 5 mg/kg, route oral; conditions: read-out: Drug uptake; summary of the method: as §2
Mus musculus [29] = experiment: Volume of distribution in db/db mouse at 5 mg/kg, po; format: ADME, organism-based; set-up: dose 5 mg/kg, route oral; conditions: in vivo; summary of the method: as §5
[30] = Plasma concentration in db/db mouse at 5 mg/kg, po after 90 mins; format: ADME, organism-based; set-up: dose 5 mg/kg, route oral; conditions: read-out: Drug uptake; summary of the method: as §2
[31] = Plasma concentration in db/db mouse at 1 mg/kg, iv after 30 mins; format: ADME, organism-based; set-up: dose 1 mg/kg, route intravenous; conditions: read-out: Drug uptake; summary of the method: as §2
[32] = Plasma concentration in db/db mouse at 25 mg/kg bid after 24 hrs by LC/MS-MS analysis; format: ADME, organism-based; set-up: dose 25 mg/kg; conditions: read-out: Drug uptake; summary of the method: as §6
Estrogen receptor beta = Estrogen receptor beta (Homo sapiens, UniProt Q92731); experiment: Agonist activity at ERbeta-LBD expressed in HEK293 cells assessed as Gal4-DBD interaction by cellular mammalian one hybrid assay; format: functional, cell-based
Estrogen receptor beta, sequence (Q92731 whole entry, the tested form may be a part): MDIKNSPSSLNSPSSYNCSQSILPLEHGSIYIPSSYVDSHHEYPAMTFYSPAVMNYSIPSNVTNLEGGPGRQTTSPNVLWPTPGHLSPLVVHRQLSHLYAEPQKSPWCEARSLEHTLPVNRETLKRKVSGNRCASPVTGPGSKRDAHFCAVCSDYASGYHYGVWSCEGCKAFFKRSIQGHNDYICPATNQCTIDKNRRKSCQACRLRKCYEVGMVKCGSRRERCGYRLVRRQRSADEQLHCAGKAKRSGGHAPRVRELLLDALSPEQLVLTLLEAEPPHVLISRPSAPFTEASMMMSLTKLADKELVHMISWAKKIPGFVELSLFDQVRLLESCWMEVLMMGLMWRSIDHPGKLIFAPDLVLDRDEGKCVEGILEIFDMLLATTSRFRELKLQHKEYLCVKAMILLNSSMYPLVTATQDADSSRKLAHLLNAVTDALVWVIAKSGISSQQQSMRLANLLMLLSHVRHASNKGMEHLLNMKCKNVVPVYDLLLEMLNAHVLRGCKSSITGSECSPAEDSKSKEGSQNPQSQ

Liver [33] = experiment: Drug level in db/db mouse liver measured metabolites as glucuronide at 1 mg/kg, iv after 240 mins; format: ADME, organism-based; set-up: dose 1 mg/kg, route intravenous; conditions: in vivo, 4 h; summary of the method: as §3
[34] = Plasma concentration in db/db mouse at 1 mg/kg, iv after 240 mins; format: ADME, organism-based; set-up: dose 1 mg/kg, route intravenous; conditions: read-out: Drug uptake; summary of the method: as §2
Mus musculus [35] = experiment: Reduction in total plasma cholesterol level in db/db mouse at 1 mg/kg bid after 12 days; format: functional; summary of the method: as §1

Compound | Activity (Mus musculus [1]) | concentration at 1.5 h [2] | concentration at 4 h [3] | Drug uptake [4] | Drug uptake [5] | concentration at 10 min [6] | concentration at 5 min [8] | EC50 [9] | Drug uptake (Liver [10]) | CL/F [11] | clearance [12] | bioavailability [13] | Drug uptake [14] | concentration at 4 h [16] | Drug uptake [17] | Drug uptake [18] | Vd (Mus musculus [19]) | Activity (Mus musculus [20]) | concentration at 10 min [21] | Drug uptake [22] | other results
CC(C)c1onc(-c2c(Cl)cccc2Cl)c1COc1ccc(N(C)Cc2ccc(C(=O)O)cc2)c(C(F)(F)F)n1 | Active | 122 ng/mL | 14 ng/mL | 22443 ng/mL | 11927 ng/mL | 1600 ng/mL | 1620 ng/mL | > 10 µM | 1512 ng/mL | 104 mL/min/kg | 16.8 mL/min/kg | 16.2% | 4261 ng/mL | 10400 nM | 18928 ng/mL | 1697 ng/mL | 0.931 L/kg | Active | 92 ng/mL | 472 ng/mL | Drug uptake (Liver [7]): 372 ng/mL; Drug uptake (Liver [15]): 134 ng/mL; EC50 (Estrogen receptor): > 10 µM; concentration at 4 h [23]: 512 nM; Drug uptake (Liver [24]): 262 ng/mL; Drug uptake (Liver [25]): 2872 ng/mL; EC50 [26]: > 10 µM; concentration at 5 min [27]: 57 ng/mL; concentration at 0.5 h [28]: 420 ng/mL; Vd (Mus musculus [29]): 5.26 L/kg; concentration at 1.5 h [30]: 267 ng/mL; concentration at 0.5 h [31]: 361 ng/mL; concentration at 24 h [32]: 3 nM; EC50 (Estrogen receptor beta): > 10 µM
CN(Cc1ccc(C(=O)O)cc1)c1ccc(OCc2c(-c3c(Cl)cccc3Cl)noc2C2CC2)nc1C(F)(F)F | Active | 398 ng/mL | 52 ng/mL | 47638 ng/mL | 10013 ng/mL | 437 ng/mL | 745 ng/mL | > 10 µM | 257 ng/mL | 67.9 mL/min/kg | 11.9 mL/min/kg | 16.1% | 150 ng/mL | 14800 nM | 2807 ng/mL | 1446 ng/mL | 1.24 L/kg | Active | 283 ng/mL | 173 ng/mL | Drug uptake (Liver [33]): 17 ng/mL; EC50 (Estrogen receptor): > 10 µM; concentration at 4 h [34]: 94 ng/mL; concentration at 4 h [23]: 344 nM; Drug uptake (Liver [24]): 23 ng/mL; Drug uptake (Liver [25]): 172 ng/mL; EC50 [26]: > 10 µM; concentration at 5 min [27]: 427 ng/mL; concentration at 0.5 h [28]: 531 ng/mL; Vd (Mus musculus [29]): 5.2 L/kg; Activity (Mus musculus [35]): 97.2 mg/dL; concentration at 1.5 h [30]: 370 ng/mL; concentration at 0.5 h [31]: 325 ng/mL; concentration at 24 h [32]: 11 nM; EC50 (Estrogen receptor beta): > 10 µM
